≈ marks a conversion by molar mass, not a printed value.
How the values were obtained:
Escherichia coli [1] = assay: Bactericidal activity against Escherichia coli ATCC 35150 incubated for 24 hrs followed by re-plating on nutrient agar and measured after overnight incubation by two fold serial dilution method; assay type: functional; details: ATCC 35150, 24 h
How it was run: (§1)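 After the MIC read, 100 µl from every tube without visible growth was spread on nutrient agar lacking compound. Plates were incubated overnight at 28 ± 1 °C. MBC was taken as the lowest concentration killing >99.9% of the initial population, seen as no growth on agar.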

Streptococcus agalactiae [2] = assay: Antibacterial activity against Streptococcus agalactiae WB1445 after 24 hrs by two fold serial dilution method; assay type: functional; details: WB1445, 24 h
How it was run: (§2)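 Broth two-fold serial dilution per CLSI, in nutrient broth. Inoculum from 24 h cultures at 28 ± 1 °C, adjusted in saline to 1×10^7-2×10^7 cfu/mL, then diluted to 1×10^5-2×10^5 cfu/mL. Test range 256 down to 0.50 µM and lower. Tubes held 24 h at 28 ± 1 °C. MIC read visually. Enrofloxacin and norfloxacin served as standards.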

[3] = Inhibition of Escherichia coli ATCC 35150 FabI in presence of t-O-NAC and NADH up to 1 min by spectrophotometric analysis
How it was run: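 Recombinant His-tagged FabI, expressed in E. coli BL21(DE3) and purified on Ni-NTA, was used at 20 µL of 100 µg/mL stock in 0.1 M PBS-DTT. Compounds were tested at 128-1 µM with 10 µL of 4 mM t-O-NAC, and 20 µL of 2 mM NADH started the reaction. NADH oxidation was followed at 340 nm for 1 min. IC50 came from dose-response plots.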

[4] = molecular target: T1, Enoyl-(Acyl-carrier-protein) reductase II (Streptococcus agalactiae serotype V (strain ATCC BAA-611 / 2603 V/R), UniProt Q8E1K8); assay: Inhibition of Streptococcus agalactiae WB1445 FabK in presence of t-O-NAC and NADH up to 1 min by spectrophotometric analysis
T1 sequence (Q8E1K8 whole entry): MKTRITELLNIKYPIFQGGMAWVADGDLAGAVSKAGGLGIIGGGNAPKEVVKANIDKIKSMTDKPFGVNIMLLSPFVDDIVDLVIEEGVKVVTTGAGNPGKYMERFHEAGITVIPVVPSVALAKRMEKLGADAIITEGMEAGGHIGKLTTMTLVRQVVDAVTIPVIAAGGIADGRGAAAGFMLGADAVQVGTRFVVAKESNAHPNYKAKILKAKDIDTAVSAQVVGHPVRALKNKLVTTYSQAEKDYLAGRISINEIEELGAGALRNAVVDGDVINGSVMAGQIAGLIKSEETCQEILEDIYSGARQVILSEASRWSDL
How it was run: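 Recombinant His-tagged FabK (20 µL of 150 µg/mL stock) was assayed in 100 µL of 0.1 M ADA-DTT, pH 6.5, against compounds at 128-1 µM, with 10 µL of 4 mM t-O-NAC. Addition of 20 µL of 2 mM NADH started the reaction. Absorbance at 340 nm was read for 1 min. IC50 was estimated from dose-response curves.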

Staphylococcus aureus [5] = assay: Bactericidal activity against Staphylococcus aureus ATCC 29213 incubated for 24 hrs followed by re-plating on nutrient agar and measured after overnight incubation by two fold serial dilution method; assay type: functional; details: ATCC 29213, 24 h; how it was run: as §1
Staphylococcus aureus [6] = assay: Antibacterial activity against Staphylococcus aureus ATCC 29213 after 24 hrs by two fold serial dilution method; assay type: functional; details: ATCC 29213, 24 h; how it was run: as §2
Streptococcus agalactiae [7] = assay: Bactericidal activity against Streptococcus agalactiae WB1445 incubated for 24 hrs followed by re-plating on nutrient agar and measured after overnight incubation by two fold serial dilution method; assay type: functional; details: WB1445, 24 h; how it was run: as §1
Flavobacterium columnare [8] = assay: Bactericidal activity against Flavobacterium columnare FC-G1 incubated for 24 hrs followed by re-plating on nutrient agar and measured after overnight incubation by two fold serial dilution method; assay type: functional; details: FC-G1, 24 h; how it was run: as §1
Flavobacterium columnare [9] = assay: Antibacterial activity against Flavobacterium columnare FC-G1 after 24 hrs by two fold serial dilution method; assay type: functional; details: FC-G1, 24 h; how it was run: as §2
Escherichia coli [10] = assay: Antibacterial activity against Escherichia coli ATCC 35150 after 24 hrs by two fold serial dilution method; assay type: functional; details: ATCC 35150, 24 h; how it was run: as §2

Structure (SMILES) | MIC (Streptococcus agalactiae [2]) | IC50 [3] | IC50 [4] | MIC (Staphylococcus aureus [6]) | MIC (Flavobacterium columnare [9]) | MIC (Escherichia coli [10]) | MBC (Escherichia coli [1]) | MBC (Staphylococcus aureus [5]) | MBC (Streptococcus agalactiae [7]) | MBC (Flavobacterium columnare [8])
Cc1nccn1CCCCCCOc1ccc2ccc(=O)oc2c1 | 128 µM (≈ 41.8 µg/mL) | 1.2 µM | 3.44 µM | 64 µM (≈ 20.9 µg/mL) | 16 µM (≈ 5.22 µg/mL) | 8 µM (≈ 2.61 µg/mL) | 64 µM (≈ 20.9 µg/mL) | 256 µM (≈ 83.6 µg/mL) | 256 µM (≈ 83.6 µg/mL) | 32 µM (≈ 10.4 µg/mL)
Cc1nccn1CCCCCCCCCCOc1ccc2ccc(=O)oc2c1 | 8 µM (≈ 3.06 µg/mL) | 108 µM | 4.21 µM | 64 µM (≈ 24.5 µg/mL) | 8 µM (≈ 3.06 µg/mL) | > 256 µM | > 256 µM | 128 µM (≈ 49 µg/mL) | 16 µM (≈ 6.12 µg/mL) | 16 µM (≈ 6.12 µg/mL)
Cc1cn(CCCCCCOc2ccc3ccc(=O)oc3c2)cn1 | 128 µM (≈ 41.8 µg/mL) | 1.35 µM | 3.59 µM | 32 µM (≈ 10.4 µg/mL) | 32 µM (≈ 10.4 µg/mL) | 16 µM (≈ 5.22 µg/mL) | 64 µM (≈ 20.9 µg/mL) | 128 µM (≈ 41.8 µg/mL) | 256 µM (≈ 83.6 µg/mL) | 128 µM (≈ 41.8 µg/mL)
Cc1nccn1CCCCOc1ccc2ccc(=O)oc2c1 | > 256 µM | 4.46 µM | > 256 µM | 256 µM (≈ 76.4 µg/mL) | > 256 µM | 64 µM (≈ 19.1 µg/mL) | 256 µM (≈ 76.4 µg/mL) | 256 µM (≈ 76.4 µg/mL) | > 256 µM | > 256 µM
O=c1ccc2ccc(OCCCCCCCCCCn3ccnc3)cc2o1 | 8 µM (≈ 2.95 µg/mL) | > 256 µM | 5.03 µM | 64 µM (≈ 23.6 µg/mL) | 16 µM (≈ 5.9 µg/mL) | > 256 µM | > 256 µM | 128 µM (≈ 47.2 µg/mL) | 16 µM (≈ 5.9 µg/mL) | 16 µM (≈ 5.9 µg/mL)

Now from value to compound, other results behind:

MIC (Streptococcus agalactiae [2]) | IC50 [3] | IC50 [4] | MIC (Staphylococcus aureus [6]) | MIC (Flavobacterium columnare [9]) | MIC (Escherichia coli [10]) | Structure (SMILES) | MBC (Escherichia coli [1]) | MBC (Staphylococcus aureus [5]) | MBC (Streptococcus agalactiae [7]) | MBC (Flavobacterium columnare [8])
4 µM (≈ 1.42 µg/mL) | 112 µM | 1.13 µM | 16 µM (≈ 5.67 µg/mL) | 2 µM (≈ 0.709 µg/mL) | > 256 µM | Cc1nccn1CCCCCCCCOc1ccc2ccc(=O)oc2c1 | > 256 µM | 128 µM (≈ 45.4 µg/mL) | 16 µM (≈ 5.67 µg/mL) | 8 µM (≈ 2.84 µg/mL)
4 µM (≈ 1.42 µg/mL) | 117 µM | 1.75 µM | 8 µM (≈ 2.84 µg/mL) | 4 µM (≈ 1.42 µg/mL) | > 256 µM | Cc1cn(CCCCCCCCOc2ccc3ccc(=O)oc3c2)cn1 | > 256 µM | 64 µM (≈ 22.7 µg/mL) | 16 µM (≈ 5.67 µg/mL) | 8 µM (≈ 2.84 µg/mL)
8 µM (≈ 3.06 µg/mL) | 115 µM | 4.37 µM | 32 µM (≈ 12.2 µg/mL) | 16 µM (≈ 6.12 µg/mL) | > 256 µM | Cc1cn(CCCCCCCCCCOc2ccc3ccc(=O)oc3c2)cn1 | > 256 µM | 128 µM (≈ 49 µg/mL) | 16 µM (≈ 6.12 µg/mL) | 16 µM (≈ 6.12 µg/mL)
